Assay results published in ChEMBL document CHEMBL1139798, “Synthesis of chlorogenic acid derivatives with promising antifungal activity” (Bioorg Med Chem, 2007).
Converted amounts (≈) assume the structure as drawn.

What was measured:
Cryptococcus neoformans = assay: Antifungal activity against Cryptococcus neoformans ATCC 32045 after 48 to 72 hrs; format: functional
Procedure, shortened: (§1)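 Broth dilution following NCCLS guidelines. Final compound concentrations ran from 0.12 to 64. MIC was taken as the lowest concentration giving 80% inhibition of growth relative to the drug-free control.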

[1] = Lethality in brine shrimp at 100 ug/ml; format: organism-based; details: artemia, in vivo; read-out: Activity
Aspergillus fumigatus = assay: Antifungal activity against Aspergillus fumigatus ATCC 13073 after 48 hrs; format: functional; details: ATCC 13073, 48 h; procedure, shortened: as §1
Candida albicans = assay: Antifungal activity against Candida albicans ATCC 90028 after 18 to 24 hrs; format: functional; procedure, shortened: as §1
Pichia kudriavzevii = assay: Antifungal activity against Candida krusei ATCC 6258; format: functional

SMILES | MIC (Cryptococcus neoformans) [µg/mL] | mortality at 100 ug/ml [1] [%] | MIC (Aspergillus fumigatus) [µg/mL] | MIC (Candida albicans) [µg/mL] | MIC (Pichia kudriavzevii) [µg/mL]
CCCCCCCCOc1ccc(NC(=O)C(CCCNC(=O)OC(C)(C)C)NC(=O)[C@]2(O)C[C@@H](O)[C@@H](O)[C@H](OC(=O)CCc3ccc(O)c(O)c3)C2)cc1 (stereo not given in full) | 4 (≈ 5.17 µM) | 21.1 | > 64 | > 64 | 
CCCCCCCCOc1ccc(NC(=O)C(CCCN)NC(=O)[C@]2(O)C[C@@H](O)[C@@H](O)[C@H](OC(=O)CCc3ccc(O)c(O)c3)C2)cc1 (stereo not given in full) | 8 (≈ 11.9 µM) | 10.5 | 64 (≈ 95 µM) | 16 (≈ 23.7 µM) | 
CCCCCCCCOc1ccc(NC(=O)C(CCCNC(=O)OC(C)(C)C)NC(=O)[C@@]2(O)C[C@@H](OC(=O)/C=C/c3ccc(O)cc3)[C@@H]3OC(C)(C)O[C@@H]3C2)cc1 (stereo not given in full) | > 64 | 0 | > 64 | > 64 | 
CCCCCCCCOc1ccc(NC(=O)C(CCCNC(=O)OC(C)(C)C)NC(=O)[C@]2(O)C[C@@H](O)[C@@H](O)[C@H](OC(=O)/C=C/c3ccc(O)cc3)C2)cc1 (stereo not given in full) | > 64 | 31.6 | > 64 | > 64 | 
CCCCCCCCOc1ccc(NC(=O)[C@@]2(O)C[C@@H](OC(=O)/C=C/c3ccc(O)c(O)c3)[C@@H]3OC(C)(C)O[C@@H]3C2)cc1 | 2 (≈ 3.35 µM) | 100 | > 64 | 16 (≈ 26.8 µM) | 
CCCCCCCCOc1ccc(NC(=O)C(NC(=O)[C@@]2(O)C[C@@H](OC(=O)/C=C/c3ccc(O)c(O)c3)[C@@H]3OC(C)(C)O[C@@H]3C2)C(C)OC(C)(C)C)cc1 (stereo not given in full) | 4 (≈ 5.3 µM) | 6.2 | > 64 | 32 (≈ 42.4 µM) | 
CCCCCCCCOc1ccc(NC(=O)C(CC(=O)OC(C)(C)C)NC(=O)[C@]2(O)C[C@@H](O)[C@@H](O)[C@H](OC(=O)/C=C/c3ccc(O)c(O)c3)C2)cc1 (stereo not given in full) | 2 (≈ 2.74 µM) | 37.5 | > 64 | 2 (≈ 2.74 µM) | 
CCCCCCCCOc1ccc(NC(=O)C(COC(C)(C)C)NC(=O)[C@]2(O)C[C@@H](O)[C@@H](O)[C@H](OC(=O)/C=C/c3ccc(O)c(O)c3)C2)cc1 (stereo not given in full) | 2 (≈ 2.85 µM) | 31.1 | > 64 | 4 (≈ 5.71 µM) | 
CCCCCCCCOc1ccc(NC(=O)C(CCCNC(=O)OC(C)(C)C)NC(=O)[C@]2(O)C[C@@H](O)[C@@H](O)[C@H](OC(=O)/C=C/c3ccc(O)c(O)c3)C2)cc1 (stereo not given in full) | 1 (≈ 1.3 µM) | 25 | > 64 | 2 (≈ 2.59 µM) | 
CCCCCCCCOc1ccc(NC(=O)C(CCCN)NC(=O)[C@]2(O)C[C@@H](O)[C@@H](O)[C@H](OC(=O)/C=C/c3ccc(O)cc3)C2)cc1 (stereo not given in full) | 4 (≈ 6.1 µM) | 100 | 32 (≈ 48.8 µM) | 8 (≈ 12.2 µM) | 
CCCCCCCCOc1ccc(NC(=O)C(CC(=O)OC(C)(C)C)NC(=O)[C@@]2(O)C[C@@H](OC(=O)/C=C/c3ccc(O)c(O)c3)[C@@H]3OC(C)(C)O[C@@H]3C2)cc1 (stereo not given in full) | 2 (≈ 2.6 µM) | 56.2 | > 64 | > 64 | 
CCCCCCCCOc1ccc(NC(=O)C(CCCNC(=O)OC(C)(C)C)NC(=O)[C@@]2(O)C[C@@H](OC(=O)/C=C/c3ccc(O)c(O)c3)[C@@H]3OC(C)(C)O[C@@H]3C2)cc1 (stereo not given in full) | 2 (≈ 2.46 µM) | 12.5 | > 64 | > 64 | 
CCCCCCCCOc1ccc(NC(=O)C(NC(=O)[C@]2(O)C[C@@H](O)[C@@H](O)[C@H](OC(=O)/C=C/c3ccc(O)c(O)c3)C2)C(C)O)cc1 (stereo not given in full) | 2 (≈ 3.04 µM) | 12.5 | > 64 | 8 (≈ 12.1 µM) | 2 (≈ 3.04 µM)
CCCCCCCCOc1ccc(NC(=O)C(CCCN)NC(=O)[C@]2(O)C[C@@H](O)[C@@H](O)[C@H](OC(=O)/C=C/c3ccc(O)c(O)c3)C2)cc1 (stereo not given in full) | 1 (≈ 1.49 µM) | 37.5 | 16 (≈ 23.8 µM) | 4 (≈ 5.95 µM) | 
CCCCCCCCOc1ccc(NC(=O)C(CO)NC(=O)[C@]2(O)C[C@@H](O)[C@@H](O)[C@H](OC(=O)/C=C/c3ccc(O)c(O)c3)C2)cc1 (stereo not given in full) | 4 (≈ 6.2 µM) | 18.8 | > 64 | > 64 | 
CCCCCCCCOc1ccc(NC(=O)C(NC(=O)[C@]2(O)C[C@@H](O)[C@@H](O)[C@H](OC(=O)/C=C/c3ccc(O)c(O)c3)C2)C(C)OC(C)(C)C)cc1 (stereo not given in full) | 1 (≈ 1.4 µM) | 50 | > 64 | 2 (≈ 2.8 µM) | 2 (≈ 2.8 µM)
CCCCCCCCOc1ccc(NC(=O)C(CC(=O)O)NC(=O)[C@]2(O)C[C@@H](O)[C@@H](O)[C@H](OC(=O)/C=C/c3ccc(O)c(O)c3)C2)cc1 (stereo not given in full) | 16 (≈ 23.8 µM) | 6.3 | > 64 | 64 (≈ 95.1 µM) | 
CCCCCCCCOc1ccc(NC(=O)C(COC(C)(C)C)NC(=O)[C@@]2(O)C[C@@H](OC(=O)/C=C/c3ccc(O)c(O)c3)[C@@H]3OC(C)(C)O[C@@H]3C2)cc1 (stereo not given in full) | 2 (≈ 2.7 µM) | 31.3 | > 64 | 32 (≈ 43.2 µM) | 
CCCCCCCCOc1ccc(NC(=O)[C@]2(O)C[C@@H](O)[C@@H](O)[C@H](OC(=O)/C=C/c3ccc(O)c(O)c3)C2)cc1 | 2 (≈ 3.59 µM) | 50 | > 64 | 8 (≈ 14.3 µM) | 
C[C@@H]1[C@H](O)[C@@H](C)/C=C/C=C/C=C/C=C/C=C/C=C/C=C/[C@H](O[C@@H]2O[C@H](C)[C@@H](O)[C@H](N)[C@@H]2O)C[C@@H]2O[C@](O)(C[C@@H](O)C[C@@H](O)[C@H](O)CC[C@@H](O)C[C@@H](O)CC(=O)O[C@H]1C)C[C@H](O)[C@H]2C(=O)O [AMPHOTERICIN B] |  |  |  | 0.5 (≈ 0.541 µM) | 
O=C(/C=C/c1ccc(O)c(O)c1)O[C@@H]1C[C@](O)(C(=O)O)C[C@@H](O)[C@H]1O [CHLOROGENIC ACID] |  | 100 |  | > 64 | > 64
OC(Cn1cncn1)(Cn1cncn1)c1ccc(F)cc1F [FLUCONAZOLE] | 0.5 (≈ 1.63 µM) |  | > 64 | 0.25 (≈ 0.816 µM) | 
